For orientation: inhibition means the relative decrease from the control value, in per cent.

Ten compounds from PubChem BioAssay can be followed below.

Calls of active or inactive are those of the source.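 How the source made its calls, unless noted: active means fluorescence slope after compound addition differing from the mean of all tested samples at 99.7% confidence, mostly higher but some lower; inactive means the rest.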

Test [1] in a line: inhibitors of TNFa-induced NFkB p65 translocation, primary screen, imaging, HUVEC, MLSMR starter and 10KST1 sets (AID 438;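 active means inhibition above 20% together with a positive visual image hit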;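 further: compound added about 3h40 before a 20 min TNFalpha stimulation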;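 on inhibition: signal is the nuclear over cytoplasmic p65 intensity ratio per well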). The note with it: HUVEC TNFa-induced p65 nuclear translocation; cell count: measured here: nuclei count (cytotoxicity indicator), at 2.08 µM; inhibition: at 2 µM, stronger effect = higher value, 0% TNFa-plus-vehicle, 100% no-TNFa wells.
The nature of test [2]: inhibitors of mutant huntingtin aggregation, primary screen, imaging, exon1htt(103Q)mCFP cells, high-content imaging (AID 483;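 active means visual image review flags a hit and inhibition of aggregation exceeds 20%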;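 further: compound exposure lasted 3 days before fixation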;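 on nuclei count: percent of the per-plate median nuclei count of sample wells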). The note with it: exon1htt(103Q)mCFP cell line, aggregate imaging, at 2 µM; inhibition of aggregation: stronger effect = higher value; nuclei count: measured here: cell count, toxicity.
A short description of test [3]: inhibitors of E-selectin induction by TNFa, primary screen, imaging, HUVEC, immunofluorescence, MLSMR starter and 10KST1 sets (AID 487;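 active means visually confirmed hit in the image check and inhibition above 20%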;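 on inhibition: signal is fraction of cell area covered by stained E-selectin grains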;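 on nuclei count: 100% = median nuclei count of all wells on the same plate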). To be noted: HUVEC TNFalpha-induced E-selectin immunofluorescence imaging, at 2 µM; inhibition: stronger effect = higher value; nuclei count: measured here: cell number, toxicity.
Test [4] concerns the target Voltage-gated potassium channel subunit beta-2 (Rattus norvegicus) (UniProt P62483). The test is described as follows: KvBeta enzyme negative modulators, primary screen, biochemical, NADPH fluorescence (AID 622;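 active means fluorescence slope higher than the sample average by over 3 SD, cut at about -0.22 in these data, passing the limit was not always enough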;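 further: slope of raw intensity against log time taken from 70 to 1610 s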). The note with it: recombinant KvBeta, 4-cyanobenzaldehyde reduction, at 10 µM, stronger effect = higher value.
For test [5] the target is unchanged. The test is described as follows: KvBeta positive modulators, primary screen, biochemical, NADPH fluorescence (AID 623;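 active means NADPH fluorescence slope more negative than the mean of all samples by about 3 SD, 99.7% confidence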;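 further: fluorescence intensity change per second fitted from 20 to 320 s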). To be noted: Recombinant KvBeta, NADPH fluorescence decrease slope, 10 min; at 10 µM; stronger effect = lower value.
The target of test [6] is Muscarinic acetylcholine receptor M4 (Homo sapiens) (UniProt P08173). The test is described as follows: compounds altering M4/GIRK thallium flux, either direction, primary screen, M4 allosteric agonist project, cell-based, HEK293 M4/GIRK, BTC-AM (AID 625).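 Further: thallium influx through GIRK channels coupled to M4 in HEK293 cells with BTC-AM dye.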 To be noted: at 10 µM, actives lie on both sides. The gist of the method: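 assay system = HEK293 cells with M4 receptor and GIRK channels | medium = pH 7.3 thallium assay buffer | doses = 10 µM final, single point | timing = cells overnight at 37 °C, BTC-AM loading 1 h, reads 2 min total | signal = BTC-AM fluorescence, 1 Hz kinetic reads | read-out = post-addition slope, 15–24 s, of baseline-normalized fluorescence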
Chain of Muscarinic acetylcholine receptor M4 (Homo sapiens) (P08173 whole entry, looked up): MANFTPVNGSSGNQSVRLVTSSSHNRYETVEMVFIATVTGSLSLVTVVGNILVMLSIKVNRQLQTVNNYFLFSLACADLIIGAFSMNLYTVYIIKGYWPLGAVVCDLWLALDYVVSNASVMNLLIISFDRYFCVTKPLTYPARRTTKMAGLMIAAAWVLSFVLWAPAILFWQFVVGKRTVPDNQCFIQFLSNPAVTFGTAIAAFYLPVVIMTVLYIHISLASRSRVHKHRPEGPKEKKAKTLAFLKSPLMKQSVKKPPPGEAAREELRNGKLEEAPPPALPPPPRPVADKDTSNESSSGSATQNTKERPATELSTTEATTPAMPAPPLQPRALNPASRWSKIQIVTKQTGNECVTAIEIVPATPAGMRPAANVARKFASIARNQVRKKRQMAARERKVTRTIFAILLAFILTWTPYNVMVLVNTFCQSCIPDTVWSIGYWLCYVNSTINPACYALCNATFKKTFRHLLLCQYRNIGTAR

A short description of test [7]: inhibitors of Sendai virus-induced IRF3 signaling, primary screen, TLR/RLR signaling modifier project, cell-based, Sendai virus stimulus, luciferase, 10K MLSCN set (AID 602276;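 active means inhibition at or above 50% at 10 µM; inactive means inhibition below 50%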;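 further: firefly luciferase from ISG56 promoter only with Renilla not read in this screen; 0% = Sendai virus plus DMSO and 100% = medium plus DMSO without virus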). The note with it: HEK293 RL24 IRF3 luciferase reporter, at 10 µM, stronger effect = higher value.
The nature of test [8]: inhibitors of poly I:C-induced TLR3 signaling, primary screen, cell-based, poly I:C stimulus, luciferase, 10K MLSCN set (AID 602277;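 active means inhibition of the reporter signal at or above 50%; inactive means inhibition below 50%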). To be noted: HEK293-TLR3 RL24 IRF3 luciferase reporter, at 10 µM, stronger effect = higher value. A general note: Reporter assays use an easily measured gene product as a stand-in for the process of interest.

Chain of Voltage-gated potassium channel subunit beta-2 (Rattus norvegicus) (P62483 whole entry, looked up): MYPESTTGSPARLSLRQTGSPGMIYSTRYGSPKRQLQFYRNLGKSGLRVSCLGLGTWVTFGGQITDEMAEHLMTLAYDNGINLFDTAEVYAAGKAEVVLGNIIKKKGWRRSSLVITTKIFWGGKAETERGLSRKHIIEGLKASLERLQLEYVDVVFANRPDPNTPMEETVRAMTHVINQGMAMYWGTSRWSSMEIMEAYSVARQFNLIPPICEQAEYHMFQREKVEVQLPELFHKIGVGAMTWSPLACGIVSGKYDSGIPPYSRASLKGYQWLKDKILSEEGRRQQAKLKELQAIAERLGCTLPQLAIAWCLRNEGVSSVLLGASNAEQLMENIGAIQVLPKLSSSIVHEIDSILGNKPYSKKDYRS

As to `COc1cc(C(N)=O)ccc1OCc1ccccc1`, the cell count in test [1] was 364. For the same compound, the inhibition in test [1] is 14% (inactive); in test [3], -51.6% (inactive); in test [7], -12.9% (inactive); in test [8], -32.5% (inactive). Also, the inhibition of aggregation in test [2] is -5.1% (inactive). The values for the nuclei count in test [2] and in test [3] were 107% and 110%, respectively. The fluorescence slope in test [4] was -0.472 (inactive); in test [6], 0.00562 (inactive). The NADPH fluorescence slope in test [5] is -7.2e-06 (inactive).
For `Cc1ccc(NC(=O)Nc2ccc3c(c2)N(C)C(=O)CS3)nc1`, in test [1], the cell count turned out to be 562. The inhibition in test [1] was -6.9% (inactive); in test [3], -45% (inactive); in test [7], 7.37% (inactive); in test [8], 0.72% (inactive). In addition, in test [2], the inhibition of aggregation is -30.5% (inactive). For the same compound, the nuclei count amounted to 123% in test [2] and 116% in test [3]. The fluorescence slope in test [4] is -0.395 (inactive); in test [6] it was 0.00547 (inactive). In addition, the NADPH fluorescence slope in test [5] was 6.1e-05 (inactive).
Regarding `CCN(CC)c1ccc(NC(=O)c2[nH]c(C)c(C(C)=O)c2C)c(C)c1`, the cell count in test [1] amounted to 911. For the same compound, the inhibition in test [1] was 7.1% (inactive); in test [3], -105% (inactive); in test [7] it was 2.56% (inactive); in test [8] it was -8.53% (inactive). The inhibition of aggregation in test [2] is 8.4% (inactive). The figures for the nuclei count in test [2] and in test [3] were 109% and 136%, respectively. The fluorescence slope in test [4] was -0.555 (inactive); in test [6] it was 0.00732 (inactive). For the same compound, in test [5], the NADPH fluorescence slope is -3.3e-05 (inactive).
Regarding `Cc1ccccc1CN1CCN(CC(=O)NCc2ccco2)C1=O`, the cell count in test [1] was 395. Moreover, the inhibition is -1.7% (inactive) in test [1], -7.2% (inactive) in test [3], 23.3% (inactive) in test [7] and 22.7% (inactive) in test [8]. Besides, the inhibition of aggregation in test [2] is -11.1% (inactive). The nuclei count in test [2] turned out to be 97.3%; in test [3] it was 109%. The results for the fluorescence slope in test [4] and in test [6] were -0.511 (inactive) and 0.00663 (inactive), respectively. The NADPH fluorescence slope in test [5] was -0.000109 (inactive).
Regarding `COc1ccc(CCNS(=O)(=O)c2ccc3c(c2)CCN3C(=O)CCC(=O)O)cc1OC`, in test [1], the cell count was 620. In addition, the inhibition in test [1] was -6.5% (inactive); in test [3], -14.5% (inactive); in test [7], 12.6% (inactive); in test [8], 21.5% (inactive). Moreover, in test [2], the inhibition of aggregation was 0.9% (inactive). Also, the nuclei count came out at 125% in test [2] and 121% in test [3]. The values for the fluorescence slope in test [4] and in test [6] were -0.553 (inactive) and 0.00473 (inactive), respectively. For the same compound, the NADPH fluorescence slope in test [5] was 7.1e-06 (inactive).
Consider `CCOC(=O)CSC1=Nc2ccccc2C2=NC(CC(=O)NCc3cccs3)C(=O)N12` (stereo not given), for which the cell count in test [1] stood at 224. The inhibition is 7.2% (inactive) in test [1], 26% (inactive) in test [3], 0.227% (inactive) in test [7] and 9.15% (inactive) in test [8]. Besides, in test [2], the inhibition of aggregation was 13.9% (inactive). The nuclei count amounted to 81.6% in test [2] and 78.1% in test [3]. Besides, the results for the fluorescence slope in test [4] and in test [6] were -0.572 (inactive) and 0.00528 (inactive), respectively. Moreover, the NADPH fluorescence slope in test [5] is -5.5e-05 (inactive).
On to `COc1ccccc1C(=O)Nc1ccc(N2CCN(S(C)(=O)=O)CC2)cc1`, for which the cell count in test [1] came to 320. Further, the inhibition in test [1] was -6.8% (inactive); in test [3], 18.3% (inactive); in test [7], -8.58% (inactive); in test [8], -50.2% (inactive). In addition, the inhibition of aggregation in test [2] was 7% (inactive). The nuclei count in test [2] was determined as 127%; in test [3] it was 116%. Moreover, the figures for the fluorescence slope in test [4] and in test [6] were -0.242 (inactive) and 0.00706 (inactive), respectively. Further, the NADPH fluorescence slope in test [5] is -2.5e-06 (inactive).
As for `O=C(OCc1nnc(-c2ccccc2)o1)c1ccc(S(=O)(=O)NCc2ccco2)cc1`, the cell count in test [1] is 722. The inhibition in test [1] was -8.9% (inactive); in test [3], -51.8% (inactive); in test [7], -7.1% (inactive); in test [8], 2.67% (inactive). In test [2], the inhibition of aggregation is -17.9% (inactive). Also, the nuclei count is 89.7% in test [2] and 113% in test [3]. The results for the fluorescence slope in test [4] and in test [6] were -0.458 (inactive) and 0.00635 (inactive), respectively. Moreover, the NADPH fluorescence slope in test [5] is -0.000324 (inactive).
On to `CCOC(=O)c1ccc(NC(=O)NC(C)C2CCCO2)cc1` (stereo not given), for which, in test [1], the cell count turned out to be 352. Besides, the inhibition in test [1] was -12.3% (inactive); in test [3], -94.9% (inactive); in test [7], -13% (inactive); in test [8], 98.6% (active). Also, the inhibition of aggregation in test [2] was -23.9% (inactive). Besides, the values for the nuclei count in test [2] and in test [3] were 101% and 86.6%, respectively. Moreover, the fluorescence slope in test [4] was -0.462 (inactive); in test [6] it was 0.00652 (inactive). For the same compound, in test [5], the NADPH fluorescence slope was 2e-05 (inactive).
As to `O=C1CC(c2ccc(Cl)cc2)n2nc(N3C(=O)c4ccccc4C3=O)nc2N1` (stereo not given), the cell count in test [1] turned out to be 346. Also, the inhibition is 11.4% (inactive) in test [1], 30.5% (inactive) in test [3], 16.6% (inactive) in test [7] and 24.4% (inactive) in test [8]. Further, the inhibition of aggregation in test [2] is -2.1% (inactive). Also, the nuclei count amounted to 104% in test [2] and 98.9% in test [3]. For the same compound, the fluorescence slope was -0.587 (inactive) in test [4] and 0.00353 (inactive) in test [6]. Also, in test [5], the NADPH fluorescence slope was -3.9e-05 (inactive).
